The entries come from a sample that favours hits as a whole.
bCat KO growth: beta-catenin-lacking colon tumor cell growth suppression | hit rate 1.5% among 140,000 | HCT116 beta-catenin knockout viability, CellTiter-Glo, 60 h; stronger effect = lower value | viability, % at 10 µM | AID 818;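 active = viability at or under a set limit, the compound median less 4 SD, cut at about 6% in these data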;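 also: 0% = Hyamine 1622 control at 20 µM and 100% = untreated cell control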
Fibroblast inh: blocks proliferation of human lung fibroblasts; LL 47 human lung fibroblast viability, ATP luminescence; stronger effect = lower value; viability, % at 10 µM; hit rate 1.1% among 85,000;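 active = viability at or below 50% in the single dose screen; inactive = viability above 50%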;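 also: compound exposure lasted 72 h before the ATP readout; 100% = median luminescence of untreated cell-only wells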
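Times – overnight cell rest, 72 h compound treatment at 37 °C · Test system – human lung fibroblast line LL 47, low passage · Amount – 1,150 cells in each well · Controls – cell-only wells, no compound · Doses – 0.1% DMSO in all compound wells · Measured by – CellTiter-Glo luminescence · Buffer or medium – IMEM plus 15% FBS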
HUVEC inhibit: blocks proliferation of human endothelial cells | HUVEC proliferation, CellTiter-Glo luminescence, 72 h; stronger effect = lower value | viability, % at 10 µM (by protocol) | hit rate 1.1% among 86,000 | AID 648;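 active = viability at or below 30%; inactive = viability above 30%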;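 also: 100% = median luminescence of DMSO-only cell control wells on each plate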
H69AR growth 86K: blocks growth of human H69AR lung tumor cells; H69AR lung tumor viability, ATP luminescence, 72 h; stronger effect = lower value; viability, % at 10 µM; hit rate 6% among 85,000;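 active = viability at or below 40%; inactive = viability above 40%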;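 also: multidrug resistant small cell line overexpressing MRP-1 efflux transporter; 100% = mean luminescence of untreated control wells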
PTEN del growth: PTEN-deleted cell growth suppression; HCT116 PTEN-null viability, CellTiter-Glo, 60 h; stronger effect = lower value; viability, % at 10 µM; hit rate 1.2% among 140,000; AID 827;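 active = viability at or below a set limit, 4 SD under the median of all tested compounds, cut at about 3.7% in these data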;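 also: PTEN knockout HCT116 line with beta catenin targeted HCT116 as companion control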
* = called active by the depositor; x = no result given.

SMILES | bCat KO growth | Fibroblast inh | HUVEC inhibit | H69AR growth 86K | PTEN del growth
O=C(NC(=S)Nc1ccc2c(c1)OCO2)c1ccc(Cl)cc1 | 0.2* | x | x | x | 64
O=C(Cc1c(F)cccc1Cl)NCC1CCCO1 (centres undefined) | 107 | 99 | 95 | 95 | 96
Cc1cc(C)cc(NC(=O)Cn2c(=O)oc3cc(S(=O)(=O)N4CCC(C)CC4)ccc32)c1 | 103 | 96 | 86 | 80 | 100
O=S(=O)(c1ccc(S(=O)(=O)N2CCCC3(CCCCC3)C2)cc1)N1CCCCC1 | 56 | 84 | 79 | 35* | 41
O=C(Nc1cccc(-c2nc3ccccc3o2)c1)c1ccc(N2C(=O)C3C4C=CC(C4)C3C2=O)cc1 (centres undefined) | 53 | 73 | 58 | 39* | 47
O=C(CSc1nnnn1-c1ccccc1)Nc1nsc(-c2ccc(Cl)cc2)n1 | 94 | 107 | 75 | 86 | 92
Cc1ccc(S(=O)(=O)/C(C#N)=C/c2c(Oc3ccc(Cl)cc3)nc3c(C)cccn3c2=O)cc1 | 2.7* | x | x | x | 2.0*
CN(C)CCN(C(=O)/C=C/c1cccs1)c1nc2c(F)cc(F)cc2s1 | 1.6* | x | x | x | 2.0*
Cc1cccn2c(=O)c3cc(C(=O)NCc4ccco4)c(=N)n(C(C)C)c3nc12 | 68 | 100 | 94 | 70 | 71
CCCCCCCOC(=O)C1=C(C)Nc2ncnn2C1c1cccs1 (centres undefined) | 60 | 77 | 63 | 82 | 74
Cc1noc(C)c1S(=O)(=O)N1CCC(C(=O)NC2CCN(Cc3ccccc3)CC2)CC1 | 83 | 93 | 97 | 98 | 81
Cc1nn(-c2ccccn2)c2nc(-c3cccs3)cc(C(=O)NCc3ccco3)c12 | 64 | 101 | 71 | 16* | 66
O=C(O)c1sc2cc(C(F)(F)F)cnc2c1-c1ccccc1 | 101 | x | x | x | 107
CCOC(=O)c1cnc(SCc2nc(N)nc(Nc3ccc(F)cc3)n2)nc1N | 51 | 91 | 99 | 36* | 45
O=C(NCc1ccccc1)C(=O)NCC1COc2ccccc2O1 (centres undefined) | 24 | 56 | 54 | 29* | 24
CCCn1c(SCC(=O)c2c[nH]c3ccccc23)nnc1-c1ccncc1 | 92 | x | x | x | 90
CCN(CC)CCn1c2ccccc2c2cnc(N)c(C#N)c21 | 4.3* | 22* | 77 | 29* | 4
O=C(N/N=C/c1cn(-c2ccccc2)nc1-c1cc2ccccc2o1)c1cccnc1 | 7 | x | x | x | 3.5*
COc1ccc(Cl)cc1Nc1nc(-c2sc(NC(=O)c3ccccc3)nc2C)cs1 | 1.2* | x | x | x | 1.1*
CSc1ccc(/C=C/C(=O)c2ccc(NC(C)=O)cc2)cc1 | 95 | x | x | x | 105
CNC(=O)c1c[nH]n2c(=O)c(Cc3ccccc3F)c(C)nc12 | 81 | 98 | 78 | 96 | 90
COc1cc(/C=C2/CCC/C(=C\c3cc(O)c(OC)c(Cl)c3)C2=O)cc(Cl)c1O | 2.0* | x | x | x | 1.9*
COC(=O)c1ccc2c(=O)n(CC3CCCO3)c(SCC(=O)Nc3ccccc3Cl)nc2c1 (centres undefined) | 2.5* | 80 | 47 | 8.2* | 2.2*
CCOC(=O)C1C(=O)C=C(c2ccc(Br)cc2)CC1c1ccco1 (centres undefined) | 35 | 100 | 97 | 28* | 31
Cc1ccc(Cl)cc1N1CCN(Cc2nc3ccsc3c(=O)[nH]2)CC1 | 48 | x | x | x | 54
SMILES | bCat KO growth | Fibroblast inh | HUVEC inhibit | H69AR growth 86K | PTEN del growth
Cc1c(CN(C)C)c2c(n1Cc1ccccc1)C(=O)c1ccccc1-2 | 48 | 75 | 62 | 38* | 37
CC(=O)Oc1ccc(N2C(=O)C3C(C2=O)C2(C)C=CC3(C)O2)cc1 (centres undefined) | x | 27* | 95 | 2.3* | x
CSc1cc(/C=N/O)c(SC)s1 | 86 | x | x | x | 86
COc1ccc(CNC(=O)C2CC(c3cccc(OC)c3)=NO2)cc1 (centres undefined) | 93 | 105 | 90 | 90 | 89
O=S(=O)(NC1CC1)c1ccc(S(=O)(=O)N2CCCC3(CCCCC3)C2)cc1 | 94 | 59 | 60 | 32* | 84
O=C(/C=C/c1cccs1)Nc1cccnc1 | 82 | x | x | x | 92
COc1cc(C)c(Cl)cc1S(=O)(=O)n1cnc(C)c1 | 101 | 92 | 88 | 86 | 102
CC(Nc1nc(N2CCCCC2)nc2ccccc12)c1ccccc1 (centres undefined) | 4.2* | 21* | 3.6* | 3.2* | 4
CC(=O)Nc1nc(CC(=O)c2ccccc2)cs1 | x | 96 | 102 | 90 | x
COc1ccc(-c2nc(C#N)c(NCc3ccccc3Cl)o2)cc1 | 86 | 74 | 69 | 60 | 74
COCc1nnc(NC(=O)c2ccc(S(=O)(=O)N3CCCCCC3)cc2)o1 | 32 | 89 | 83 | 43 | 28
COC(=O)c1ccc2c(c1)N(C)C(=O)CS2 | 97 | 99 | 83 | 88 | 110
Cn1c(N)c(C(=O)CCl)c(=O)n(Cc2ccccc2)c1=O | 36 | x | x | x | 36
Cc1c(C(=O)Nc2ccc(Cl)cn2)oc2ccccc12 | 53 | 75 | 64 | 59 | 55
COc1ccc(OC)c(-c2cc(C3CCN(c4cc(Cl)nc(N)n4)CC3)[nH]n2)c1 | 1.7* | x | x | x | 2.5*
Cc1ccc2nc(NC(=O)CSc3ncnc4c3oc3ccccc34)sc2c1 | 50 | 92 | 35 | 26* | 62
Cc1cnc(NC(=O)c2cc3c(s2)CCCC3)s1 | 65 | 83 | 76 | 24* | 65
COC(=O)c1cn(CCOc2ccc(C)cc2)c2ccccc12 | 32 | 94 | 95 | 98 | 34
COc1ccc(C(=O)NCc2ccc3c(c2)OCO3)cc1S(=O)(=O)NCc1ccc(Cl)cc1 | 92 | x | x | x | 84
COc1ccc(-c2cc(-c3cc(F)ccc3O)[nH]n2)cc1OC | 32 | 78 | 44 | 52 | 34
CCCc1ccc(-c2cc(NC(=O)CSc3n[nH]c(N)n3)n(-c3ccccc3)n2)cc1 | 60 | 94 | 17* | 17* | 46
N#CC1=C(N)C(C#N)(C#N)[C@H](c2c(F)cccc2F)[C@H]2CC3(CC=C12)OCCO3 | 43 | 59 | 48 | 3.0* | 37
OC(CN1CCN(c2ccccn2)CC1)Cn1c2ccc(Cl)cc2c2cc(Cl)ccc21 (centres undefined) | 13 | 94 | 41 | 1.3* | 12
Brc1ccc(C2Nc3cccc4cccc(c34)N2)o1 | 84 | 92 | 74 | 94 | 92
CN(C)CC/C=C1/c2ccccc2Sc2c(O)cc(Cl)cc21 | 14 | 54 | 50 | 6.3* | 20
Cc1ccsc1C1NC(=O)c2ccccc2N1 (centres undefined) | 72 | 88 | 63 | 23* | 74
CCc1nnc2n1N=C(c1ccc(-c3ccc(Cl)cc3Cl)o1)CS2 | x | 95 | 97 | 84 | x
O=C(c1ccco1)N1CCN=C1SCc1ccc(F)cc1 | 115 | 107 | 102 | 106 | 108

High-throughput results as filed in PubChem.
